GI50, Stability and RatioGI50 data for ten molecules are collected here from ChEMBL document CHEMBL1921724, “In search of a cytostatic agent derived from the alkaloid lycorine: synthesis and growth inhibitory properties of lycorine derivatives” (Bioorg Med Chem, 2011).

Where only a bound is given, the exact number is not on record here.

The test system of one data set is SK-MEL-28. Description: Growth inhibition of pro-apoptotic stimuli-resistant human SK-MEL-28 cells after 72 hrs by MTT assay. The following applies: SK-MEL-28, 72 h. Format: functional. A digest of the protocol:
(§1)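 Cells seeded at 10,000 to 40,000 cells/mL depending on cell type and allowed to attach for 24 h. They were then cultured 72 h with or without compound (untreated control). Living cells were measured by MTT reduction to formazan, read at 570 nm against a 630 nm reference. GI50 was derived from the growth levels.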

A further data set deals with PC-3. Nature of the data set: Growth inhibition of human PC3 cells after 72 hrs by MTT assay. Format: functional. The following applies: PC-3, 72 h. A general note: Tetrazolium dyes change colour on reduction, which living cells bring about.
The test system of another data set is MCF7. Description: Growth inhibition of human MCF7 cells after 72 hrs by MTT assay. Format: functional. The following applies: MCF7, 72 h.
For another data set, the system named is B16-F10. Description: Growth inhibition of pro-apoptotic stimuli-sensitive mouse B16F10 cells after 72 hrs by MTT assay. Type of data set: functional. The note with it: B16-F10, 72 h. The gist of the method:
as §1

Data set [1] can be described thus: Growth inhibition of pro-apoptotic stimuli-sensitive human Hs683 cells after 72 hrs by MTT assay. Format: functional. The following applies: Hs 683, 72 h. A digest of the protocol: as §1
The test system of another data set is T98G. Description: Growth inhibition of pro-apoptotic stimuli-resistant human T98G cells after 72 hrs by MTT assay. Type of data set: functional. A digest of the protocol: as §1
Data set [2] in a line: Chemical stability of the compound at pH 5 to 7.4. Type of data set: physicochemical. The following applies: buffer.
A further data set has as its system A549. Description: Growth inhibition of pro-apoptotic stimuli-resistant human A549 cells after 72 hrs by MTT assay. Format: functional. The note with it: A549, 72 h. A digest of the protocol: as §1
The nature of data set [3]: Growth inhibition of pro-apoptotic stimuli-resistant human U373 cells after 72 hrs by MTT assay. Type of data set: functional, U-373MG ATCC. The note with it: U373 MG. A digest of the protocol: as §1
Data set [4] in a line: Ratio of lycorine GI50 to compound GI50 for pro-apoptotic stimuli-resistant human U373 cells after 72 hrs by MTT assay. Type of data set: functional, U-373MG ATCC.

Turning to `CC/C=C\C/C=C\C/C=C\C/C=C\C/C=C\C/C=C\CCC(=O)O[C@H]1[C@H]2c3cc4c(cc3CN3CCC(=C[C@@H]1O)[C@H]23)OCO4`, the 50% growth inhibitory concentration (GI50) (usually the concentration giving 50% growth inhibition) with SK-MEL-28 worked out at 25 µM; with PC-3, 19 µM; in the data set with MCF7, 21 µM; in the data set with B16-F10 it was 18 µM; in [1], 20 µM; in the data set on T98G, 3 µM. Moreover, the GI50 worked out at 15 µM in the data set on A549 and 8 µM in data set [3]. The same molecule displayed a Stability in [2] of 3 days.
Take `CCCCCCCC/C=C\CCCCCCCC(=O)O[C@H]1[C@H]2c3cc4c(cc3CN3CCC(=C[C@@H]1O)[C@H]23)OCO4`: the GI50 was found to be 30 µM in the data set on SK-MEL-28; 22 µM in the data set with PC-3; 30 µM with MCF7; 21 µM in the data set on B16-F10; 14 µM in data set [1]; 0.8 µM in the data set on T98G. Moreover, the results for the GI50 (with A549; in data set [3]) were 14 µM and 4 µM, respectively. The Stability in data set [2] was 3 days.
Regarding `C=CCO[C@H]1[C@H]2c3cc4c(cc3CN3CCC(=C[C@@H]1OCC=C)[C@H]23)OCO4` [DIALLYLLYCORINE], the GI50 amounted to 6 µM in the data set with SK-MEL-28; 1 µM in the data set on PC-3; 0.2 µM with MCF7; 4 µM in the data set with B16-F10; 2 µM in data set [1]; 4 µM with T98G. For the same molecule, the concentration for 50% growth inhibition (GI50) was 4 µM in the data set with A549 and 0.03 µM in data set [3]. The RatioGI50 in [4] was 100.
For the molecule `CCCCCCCCCCCCCCCCCC(=O)O[C@H]1[C@H]2c3cc4c(cc3CN3CCC(=C[C@@H]1O)[C@H]23)OCO4`, the 50% growth inhibitory concentration (GI50) in the data set with SK-MEL-28 was found to be 34 µM; in the data set with PC-3, 26 µM; with MCF7 it was 38 µM; with B16-F10, 23 µM; in data set [1], 24 µM; in the data set on T98G, 16 µM. Also, the figures for the 50% growth inhibitory concentration (GI50) (in the data set on A549; in data set [3]) were 23 µM and 8 µM, respectively. Moreover, in data set [2], the Stability worked out at 3 days.
`O[C@@H]1[C@@H](O)[C@H](O)[C@@]2(O)CCN3Cc4cc5c(cc4[C@H]1[C@H]32)OCO5`: the GI50 is > 100 µM in the data set on SK-MEL-28; > 100 µM in the data set with PC-3; > 100 µM in the data set on MCF7; 83 µM in the data set with B16-F10; > 100 µM in data set [1]; > 100 µM in the data set with T98G. Further, the GI50 (in the data set with A549; in data set [3]) was > 100 µM throughout.
For `CC(=O)O[C@@H]1[C@@H](OC(C)=O)[C@H](O)[C@@]2(O)CCN3C(=O)c4cc5c(cc4[C@H]1[C@H]32)OCO5`, the 50% growth inhibitory concentration (GI50) was > 100 µM in the data set with SK-MEL-28; > 100 µM with PC-3; > 100 µM with MCF7; 86 µM in the data set on B16-F10; > 100 µM in data set [1]; > 100 µM in the data set with T98G. Moreover, the GI50 (in the data set on A549; in data set [3]) was > 100 µM in each case.
With `CC(C)[Si](O[C@H]1C=C2CCN3Cc4cc5c(cc4[C@H]([C@@H]1O)[C@@H]23)OCO5)(C(C)C)C(C)C`, the 50% growth inhibitory concentration (GI50) in the data set with SK-MEL-28 amounted to 26 µM; in the data set with PC-3 it was 18 µM; in the data set with MCF7 it was 24 µM; in the data set on B16-F10, 22 µM; in [1] it was 22 µM; with T98G, 11 µM. In addition, the results for the GI50 (in the data set with A549; in data set [3]) were 15 µM and 13 µM, respectively.
As to `CCCCCCCCCCCCCCCC(=O)O[C@H]1[C@H]2c3cc4c(cc3CN3CCC(=C[C@@H]1O)[C@H]23)OCO4`, the 50% growth inhibitory concentration (GI50) was found to be 35 µM in the data set with SK-MEL-28; 29 µM in the data set with PC-3; 32 µM in the data set on MCF7; 28 µM in the data set on B16-F10; 27 µM in data set [1]; 7 µM with T98G. Besides, the results for the GI50 (in the data set on A549; in [3]) were 26 µM and 24 µM, respectively. In data set [2], this molecule returned a Stability of 3 days.
For the molecule `O=c1c2cc3c(cc2c2cccc4ccn1c42)OCO3`, the GI50 was > 100 µM in the data set with SK-MEL-28; > 100 µM in the data set with PC-3; 27 µM with MCF7; 34 µM in the data set with B16-F10; 19 µM in [1]; 96 µM with T98G. For the same molecule, the concentration for 50% growth inhibition (GI50) is 96 µM with A549 and 27 µM in [3].
As for `CC(=O)O[C@H]1[C@H]2c3cc4c(cc3C(=S)N3CCC(=C[C@@H]1OC(C)=O)[C@H]23)OCO4`, the concentration for 50% growth inhibition (GI50) in the data set on SK-MEL-28 was 47 µM; in the data set on PC-3, > 100 µM; in the data set on MCF7, 35 µM; in the data set on B16-F10 it was 30 µM; in [1] it was 52 µM; in the data set on T98G, 57 µM. Besides, the GI50 was 57 µM with A549 and 46 µM in data set [3].
